Compounds with a hit are over-represented: about 1.5% of the library has one in this group of screens.
Hsp70 activator – Hsp70 transcriptional activators, primary screen, cell-based, HeLa, Hsp70 promoter luciferase, luminescence, 10 µM; HeLa Hsp70 promoter luciferase reporter; scaled: vehicle 0, proteasome-inhibitor control 100%; activation, % at 10 µM; AID 1203, 2008; 200,000 tested, 0.04% active;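 active = activation above the mean across all tested compounds plus 3 SD, cutoff set per campaign, cut at about 5.5% in these data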;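 also: 100% = MG132 at 30 µM as the positive control and 0% = DMSO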
PKD1 inh – inhibitors of human PKD1 kinase, biochemical, fluorescence polarization; 200,000 tested, 0.056% active; inhibition, % (concentration not given with the values); PKD1 kinase fluorescence polarization assay; AID 797, 2007; in the data active = inhibition above about 50%
Target sequence (Q15139 whole entry, looked up): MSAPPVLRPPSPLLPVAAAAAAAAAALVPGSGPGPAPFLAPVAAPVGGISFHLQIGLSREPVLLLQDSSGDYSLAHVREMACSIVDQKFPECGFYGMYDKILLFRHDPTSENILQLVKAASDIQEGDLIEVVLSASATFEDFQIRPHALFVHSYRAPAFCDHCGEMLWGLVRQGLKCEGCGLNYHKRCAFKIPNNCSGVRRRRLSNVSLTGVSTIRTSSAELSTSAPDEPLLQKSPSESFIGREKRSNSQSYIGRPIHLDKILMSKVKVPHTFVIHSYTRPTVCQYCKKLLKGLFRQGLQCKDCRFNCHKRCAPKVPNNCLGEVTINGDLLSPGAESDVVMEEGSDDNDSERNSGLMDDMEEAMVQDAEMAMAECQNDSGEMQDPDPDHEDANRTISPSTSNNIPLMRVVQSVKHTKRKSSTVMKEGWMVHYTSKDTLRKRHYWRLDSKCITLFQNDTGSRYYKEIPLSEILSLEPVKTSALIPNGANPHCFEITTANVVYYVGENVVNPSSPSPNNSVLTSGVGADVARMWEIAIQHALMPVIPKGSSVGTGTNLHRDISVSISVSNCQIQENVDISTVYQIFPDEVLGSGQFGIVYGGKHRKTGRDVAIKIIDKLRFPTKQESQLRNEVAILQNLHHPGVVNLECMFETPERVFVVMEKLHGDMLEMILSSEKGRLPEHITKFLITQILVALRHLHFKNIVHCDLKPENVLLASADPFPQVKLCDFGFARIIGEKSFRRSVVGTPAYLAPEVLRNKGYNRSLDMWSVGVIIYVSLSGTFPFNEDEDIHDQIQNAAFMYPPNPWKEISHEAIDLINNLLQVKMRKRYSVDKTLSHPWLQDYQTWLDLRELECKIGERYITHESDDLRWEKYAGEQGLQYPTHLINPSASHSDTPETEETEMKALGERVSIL
p97 ATPase inh – inhibitors of human p97 ATPase, primary screen, biochemical. Transitional endoplasmic reticulum ATPase (Homo sapiens), P55072. recombinant p97 ATPase, Kinase-Glo ATP luminescence, 3 h. inhibition, % at 8 µM. 220,000 tested, 0.42% active; in the data active = inhibition above about 15%;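 also: 0% = DMSO vehicle and 100% = wells lacking enzyme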
PP1 counter – PP1-alpha phosphatase inhibitors, primary screen, counter-screen for PP5 inhibitor project, biochemical, fluorescence, OMFP substrate, single point | AID 2235, 2010 | inhibition, % at 6.7 µM | Serine/threonine-protein phosphatase PP1-alpha catalytic subunit (Homo sapiens), P62136 | 320,000 tested, 0.9% active | purified PP1alpha;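 active = inhibition above the mean inhibition of all tested compounds plus 3 SD, computed separately for each screening campaign, cut at about 15% in these data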
PP5 primary – PP5 phosphatase inhibitors, primary screen, biochemical, fluorescence; Serine/threonine-protein phosphatase 5 (Homo sapiens), P53041; purified PP5c, OMFP substrate fluorescence; inhibition, % at 6.7 µM; 320,000 tested, 0.18% active;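 active = inhibition above the campaign's mean inhibition across all tested compounds plus 3 SD, cut at about 9.5% in these data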;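 also: 0% = DMSO only and 100% = 100 µM cantharidin control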
RBBP9 inhibitor – human RBBP9 inhibitors, primary screen, biochemical, fluorescence polarization, FP-Rh probe, HTS; Serine hydrolase RBBP9 (Homo sapiens), O75884; recombinant RBBP9; inhibition, % at 7.94 µM; 220,000 tested, 0.2% active; AID 1515, 2009;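 active = inhibition above the campaign mean of all tested compounds plus 3 SD, cut at about 14% in these data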;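 also: plate controls were DMSO wells with RBBP9 for no effect and wells lacking RBBP9 protein for full effect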
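Test system: recombinant human RBBP9; Timing: 30 min then 45 min, 25 °C; Detection: fluorescence polarization; Control set: RBBP9 with DMSO as uninhibited control, no-protein wells as full inhibition; Compound dosing: one concentration, 7.94 µM nominal, 0.794% DMSO; Probe or stimulus: FP-Rh activity-based probe, 375 nM before mixing.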
An asterisk follows results filed as active; nt = no result given.

SMILES	Hsp70 activator	PKD1 inh	p97 ATPase inh	PP1 counter	PP5 primary	RBBP9 inhibitor
COc1ccccc1N(/N=C1\Sc2ccccc2C1=O)C(C)=O	nt	nt	15*	-1	3	-8
Cc1cc(-c2csc(NC(=O)c3ccc(=O)n(C)n3)n2)c(C)n1CC1CCCO1 (stereo unspecified)	1	-2	6	16*	4	3
C#CCOCCOCCOCCNc1nc(N2CCN(C(=O)CCCCCCCCCCNC(=O)[C@H](CO)n3cc(CCCSC)nn3)CC2)nc(N2CCN(C(=O)CCCCCCCCCCNC(=O)[C@@H]([C@H](C)O)n3cc(C)nn3)CC2)n1	nt	nt	nt	31*	2	nt
COC(=O)c1c(NC(=O)C2C3CCC(C3)C2C(=O)O)sc2c1CCCCC2 (stereo unspecified)	0	79*	-3	-4	-1	2
CCCCN(CCCC)c1ccc(C(=O)c2ccccc2C(=O)O)c(O)c1	0	0	-3	17*	3	-7
COc1ccc(-n2cnc3cc(NS(=O)(=O)c4ccc(C)cc4)ccc32)cc1	0	-13	4	0	12*	-2
Cc1ccc(-c2ocnc2C(=O)Nc2nc(C)cs2)cc1	nt	nt	nt	11	-2	nt
CCOc1ccc(-c2cc(C(=O)NCCCn3ccnc3)c3ccccc3n2)cc1	0	7	-1	3	-1	-9
COc1ccc(N2CCN(C(=O)C(Cc3ccccc3)n3cccc3)CC2)cc1 (stereo unspecified)	0	1	-6	0	2	-3
COc1cc(-c2nc3cc(C)ccn3c2NC2CCCCC2)ccc1-c1ccc(C(C)=O)cc1	nt	nt	nt	18*	2	nt
Cc1[nH]c2c(C)cccc2c1CCNC(=O)c1ccc2c(c1[N+](=O)[O-])C(=O)c1ccccc1C2=O	0	4	15*	9	0	8
C#CCOCCOCCOCCNc1nc(N2CCN(C(=O)CCCCCCCCCCNC(=O)[C@H]([C@@H](C)CC)n3cc(CCCCN=C(N)N)nn3)CC2)nc(N2CCN(C(=O)CCCCCCCCCCNC(=O)[C@H]([C@@H](C)CC)n3cc(CCCCN=C(N)N)nn3)CC2)n1	nt	nt	nt	74*	9	nt
COc1cc(/C=N/N=C(/N)c2nonc2N)cc(Br)c1OCc1ccccc1C	0	-1	-3	0	4	-12
O=C(NCC1CCCCC1)c1ccc(F)cc1Cl	nt	nt	nt	1	0	nt
Cc1ccc(S(=O)(=O)N2CCC(c3nc4c(nnn4Cc4ccccc4)c(=O)[nH]3)CC2)cc1	0	-6	3	16*	-3	-10
Cc1cccc(/C=C/c2nc3ccccc3c(=O)n2Cc2ccccc2)c1	0	-1	3	-3	2	-5
Cc1cc(C)n(-c2nc(NC(C)(C)C)nc(NC(C)(C)C)n2)n1	0	-5	3	2	0	-1
FC(F)(F)c1ccc(C2[C@H]3CN(Cc4cccnc4)[C@H](c4ccccc4)C34CC2(c2ccccc2)C4)cc1 (stereo partly specified)	nt	nt	nt	16*	3	nt
CCOc1ccccc1N(C)C(=O)c1ccc2c(=O)n3c(nc2c1)CCCCC3	nt	nt	nt	-3	4	nt
Cc1ccc2c(c1)C(=O)C(=O)N2CCCOc1ccccc1	0	7	-4	7	0	3
Nc1nonc1-n1nnc(C(=O)N/N=C/c2ccc(Cl)cc2Cl)c1CN1CCCCC1	nt	nt	nt	-2	3	nt
O=C(O)c1cccc(NC(=O)c2cn(-c3ccccc3)nc2-c2cc3ccccc3o2)c1	0	-5	4	16*	4	-6
Cn1cccc1CC(=O)N/N=C/c1cccc2ccccc12	0	-2	-2	5	5	-4
CCOC(=O)N1CCN(S(=O)(=O)c2ccc(C(=O)Nc3nnc(CC)o3)cc2)CC1	0	-10	2	15	4	-9
Cc1ccc(OS(=O)(=O)c2ccccc2)c(/C=N/N=C2\NC(=O)C(C)S2)c1 (stereo unspecified)	0	-1	-1	-1	5	-6
SMILES	Hsp70 activator	PKD1 inh	p97 ATPase inh	PP1 counter	PP5 primary	RBBP9 inhibitor
C#CCOCCOCCOCCNc1nc(N2CCN(C(=O)CCCCCCCCCCNC(=O)[C@H]([C@@H](C)CC)n3cc(CCCCCN)nn3)CC2)nc(N2CCN(C(=O)CCCCCCCCCCNC(=O)[C@@H]([C@H](C)CC)n3cc(CCCCCN)nn3)CC2)n1	nt	nt	nt	64*	3	nt
C/C(=N\Nc1ncc(Cl)cc1Cl)c1ccccn1	0	61*	-2	nt	nt	-9
COc1ccc(-n2c(C)cc(-c3cn4cccc(C)c4n3)c2C)cc1	0	-5	4	15*	1	-5
COc1cc(OC)c(N(C)S(=O)(=O)c2cccc(C(=O)NC(C)C3CC4CCC3C4)c2)cc1Cl (stereo unspecified)	nt	nt	6	-2	-1	-4
COc1ccccc1-c1nnc(SCC(=O)c2ccc(C3CCCCC3)cc2)n1Cc1ccco1	0	-4	-6	17*	1	-9
O=CN/C=C/c1cc(O)ccc1O	nt	nt	-4	-6	-2	39*
O=c1cc(O)c2c(=O)n(-c3ccccc3)c3c(c2o1)CCCCCC3	0	-4	7	17*	3	3
CN(C#N)c1nc(Cl)nc(Nc2cccc(Cl)c2)n1	0	14	15*	0	-2	-15
Cc1cccc2sc(NNC(=O)c3ccc(S(=O)(=O)N4CCc5ccccc5C4)cc3)nc12	0	-9	5	16*	2	0
CSc1ccccc1NC(=O)c1cc(-c2cccnc2)nc2ccc(Br)cc12	0	-5	2	17*	5	-10
CC(C)(C)C(=O)Cn1nnc(-c2ccc(C(F)(F)F)cc2)n1	nt	nt	-4	1	0	-10
Cc1noc(/C=C/c2ccco2)c1S(=O)(=O)N1CCC(C(=O)NC(C)c2ccccc2)CC1 (stereo unspecified)	0	-10	0	5	4	-7
CC(=O)Nc1ccc(NC(=O)C(C)OC(=O)CCCN2C(=O)c3cccc4cccc(c34)C2=O)cc1 (stereo unspecified)	nt	nt	nt	10	-1	nt
NS(=O)(=O)c1ccc(NC(=O)/C=C/c2cn(-c3ccccc3)nc2-c2cccc(Cl)c2)cc1	0	-1	3	14	-1	-28
O=c1cc(CSc2nnnn2-c2ccccc2)nc(Nc2ccc(F)cc2)[nH]1	0	-3	-8	15*	2	-12
COc1ccc(/C=C2\C(=O)NC(=S)N2C(=O)c2ccc(C)cc2)cc1	0	-10	4	16*	0	-8
COc1ccc(NC(=O)CCl)cn1	nt	nt	25*	1	1	1
COCc1nnc(NC(=O)c2ccc(S(=O)(=O)N(CC(C)C)CC(C)C)cc2)o1	0	-5	2	10	2	2
CCN(CC)S(=O)(=O)c1ccc(O)c(C(=O)OCC(=O)Nc2ccc(OC(F)(F)F)cc2)c1	0	2	7	3	-1	-4
O=C(O)c1cccc2c(-c3ccccc3)c(-c3ccccc3)[nH]c12	nt	nt	-1	15*	2	-1

Screening results deposited in PubChem BioAssay by several laboratories.
